Common to all, as to type: functional
Assay [1] is filed under the species Mus musculus. The assay is described as follows: Antianxiety activity was determined by measuring the antagonism of foot shock induced fighting (taming) in mice. The essentials: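 Male albino DS mice (20-24 g), oral dosing as arabic gum suspension. Paired mice under glass enclosure given foot shocks (5 Hz, 2 ms, DC 50 V); pairs with 15–20 fighting episodes in 3 min selected, five pairs per dose. Responses counted before and 60 min after dosing; ED50 = dose giving 50% inhibition, by regression analysis.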

The species named for assay [2] is Mus musculus. Kind of assay: Muscle relaxation was determined by using rotatory drum (rotarod) in mice, activity is expressed as ED50 values. The procedure, abridged:
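Male albino DS mice (20-24 g), groups of five, oral dosing in aqueous arabic gum. At 60 min placed on a 3 cm wooden rod turning at 5 rpm; animals falling off within 2 min counted. ED50 estimated by up and down method.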

For assay [3], the species on record is Mus musculus. The assay is described as follows: Sedative activity was determined by measuring the loss of the righting reflux induced by thiopental sodium in mice. The essentials:
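Male albino DS mice (20-24 g), ten per group, pretreated orally (arabic gum suspension), then given thiopental sodium 35 mg/kg iv. ED50 = dose producing 50% increase in duration of anesthesia, by regression analysis.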

Assay [4] is filed under the species Mus musculus. Kind of assay: Anticonvulsant activity was determined as the degree of protection against convulsions induced by pentylenetetrazole in mice. The essentials: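 Male albino DS mice (20-24 g), ten per group, dosed orally as arabic gum suspension. Challenged 60 min later with pentylenetetrazole 125 mg/kg sc; protection from convulsion and death scored over 2 h observation. ED50 (dose protecting 50%) estimated by probit method; 95% confidence limits given.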

Assay [5] is filed under the species Mus musculus. Kind of assay: Sedative activity was determined by measuring the inhibition of spontaneous motor activity.
For assay [6], the species on record is Mus musculus. The assay is described as follows: Sedative activity was determined by measuring the loss of the righting reflux induced by chlorprothixene in mice. The procedure, abridged:
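Male albino DS mice (20-24 g), ten per group, given oral test drug (arabic gum suspension) combined with chlorprothixene 2 mg/kg ip; samples estimated 60 min after dosing.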

As a reminder, the ED50 is the dose that gives a 50% effect, or the effect in half of the subjects. For the compound `Cc1nnc(CNC(=O)CN)n1-c1ccc(Cl)cc1C(=O)c1ccccc1`, the ED50 is 3.02 mg/kg in assay [1]; 3.94 mg/kg in assay [2]; 0.72 mg/kg in assay [3]; 0.38 mg/kg in assay [4]; 4.25 mg/kg in assay [5]; 0.94 mg/kg in assay [6].

Turning to `Clc1ccc2c(c1)C(c1ccccc1)=NCc1nncn1-2` [ESTAZOLAM], the ED50 in assay [1] is 2.62 mg/kg; in assay [2], 5.44 mg/kg; in assay [3], 2.32 mg/kg; in assay [4], 0.52 mg/kg; in assay [5], 3.09 mg/kg; in assay [6], 6.22 mg/kg.

As to `NCC(=O)NCc1nncn1-c1ccc(Cl)cc1C(=O)c1ccccc1`, the ED50 in assay [1] amounted to 5.71 mg/kg; in assay [2], 11.8 mg/kg; in assay [3], 1.97 mg/kg; in assay [4], 1.37 mg/kg; in assay [5], 31.7 mg/kg; in assay [6] it was 1.66 mg/kg.

Take `Cc1nnc(CNC(=O)CN)n1-c1ccc(Cl)cc1C(=O)c1ccccc1F`: the ED50 in assay [1] came out at 0.28 mg/kg; in assay [2], 1.84 mg/kg; in assay [3] it was 0.25 mg/kg; in assay [4] it was 0.09 mg/kg; in assay [5], 1.52 mg/kg; in assay [6] it was 0.16 mg/kg.

Turning to `Cc1nnc2n1-c1ccc(Cl)cc1C(c1ccccc1Cl)=NC2` [TRIAZOLAM], the ED50 in assay [1] was 0.4 mg/kg; in assay [2], 0.83 mg/kg; in assay [3], 0.18 mg/kg; in assay [4], 0.039 mg/kg; in assay [5] it was 0.054 mg/kg.

Consider `Cc1nnc(CNC(=O)C(N)Cc2ccccc2)n1-c1ccc(Cl)cc1C(=O)c1ccccc1Cl` (stereo not drawn), for which the ED50 in assay [1] was 0.55 mg/kg; in assay [2], 1.83 mg/kg; in assay [3] it was 1.52 mg/kg; in assay [4], 0.31 mg/kg; in assay [5], 0.38 mg/kg; in assay [6] it was 0.23 mg/kg.

Regarding `NCC(=O)NCc1nnc(C2CC2)n1-c1ccc(Cl)cc1C(=O)c1ccccc1Cl`, the ED50 amounted to 2.34 mg/kg in assay [1]; 18.7 mg/kg in assay [2]; 4.94 mg/kg in assay [3]; 0.88 mg/kg in assay [4]; 1.5 mg/kg in assay [5]; 0.49 mg/kg in assay [6].

`CN(C(=O)CNC(=O)CN)c1ccc(Cl)cc1C(=O)c1ccccc1`: the ED50 worked out at 10.9 mg/kg in assay [1]; 29.3 mg/kg in assay [2]; 5.2 mg/kg in assay [3]; 2.16 mg/kg in assay [4]; 15.2 mg/kg in assay [5].

As for `Cc1nnc(CNC(=O)CN)n1-c1ccc(Cl)cc1C(=O)c1ccccc1Cl`, the ED50 came to 0.58 mg/kg in assay [1]; 2.09 mg/kg in assay [2]; 0.27 mg/kg in assay [3]; 0.26 mg/kg in assay [4]; 0.31 mg/kg in assay [5]; 0.62 mg/kg in assay [6].

On to `Cc1nnc2n1-c1ccc(Cl)cc1C(c1ccccc1)=NC2` [ALPRAZOLAM], for which the ED50 in assay [1] is 1.09 mg/kg; in assay [2], 2.22 mg/kg; in assay [3], 0.36 mg/kg; in assay [4], 0.22 mg/kg; in assay [5], 0.94 mg/kg; in assay [6] it was 0.25 mg/kg.

As to `CN(C(=O)CNC(=O)CN)c1ccc(Cl)cc1C(=O)c1ccccc1Cl` [LORZAFONE ANHYDROUS], the ED50 amounted to 3.2 mg/kg in assay [1]; 0.8 mg/kg in assay [3]; 0.56 mg/kg in assay [4]; 1.4 mg/kg in assay [5]; 2.59 mg/kg in assay [6].

Values taken from ChEMBL document CHEMBL1121989, “Amino acid amide derivatives of 2-[3-(aminomethyl)-4H-1,2,4-triazol-4-yl]benzophenones, a novel class of annelated peptidoaminobenzophenones” (1982).
